The EternaBench riboswitch data

System: MS2 coat protein
Experiment: apparent Kd, MS2 coat protein; higher = weaker binding; RNA-MaP array; FMN 200 µM where present
Summary of the method: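 On Illumina sequencing-chip clusters, designs were transcribed by stalled E. coli RNA polymerase and titrated with SNAP-549-labelled MS2 coat protein (0.7 or 1.5 nM, doubling to 3 µM), without and then with constant ligand, in 100 mM Tris-HCl pH 7.5, 80 mM KCl, 4 mM MgCl2, BSA, DTT, yeast tRNA and Tween-20. Apparent Kd is the median of filtered per-cluster curve fits to green signal normalised to red-channel RNA signal and control-cluster median Fmax.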

[1] = designed as: OFF switch for flavin mononucleotide, no ligand
[2] = ligand present: flavin mononucleotide, designed as: OFF switch for flavin mononucleotide
[3] = designed as: ON switch for flavin mononucleotide, no ligand
[4] = ligand present: flavin mononucleotide, designed as: ON switch for flavin mononucleotide

| Sequence | apparent Kd [1] [nM] | apparent Kd [2] [nM] | apparent Kd [3] [nM] | apparent Kd [4] [nM] |
| --- | --- | --- | --- | --- |
| GGGUUACAUGAGGAUCACCCAUGUGAGGAUAUGAUACUAUGUACUUCGGUACAUAGUAUCAGAAGGCACAUCCC | 36.5 | 72.7 |  |  |
| ACAAGAUCAGGAUAUACAUGAGGAUCACCCAUGUUUAUCAAAAAGGGACUUUCUUAAUGUAGAAGGGAUCUUGU | 27.5 | 83.9 |  |  |
| UAAAUCUUGUAAGGAUAUACACGAGAUUCAAGUGUAGAAGGUACUUACAUGAGGAUCACCCAUGUAUACAUGGAUAUUAGAUAU |  |  | 142 | 38.9 |
| GUCCUUUCUGAGGAUAUUAUUUUUUUCGAUUGAUAAGAAGGCAGUACAUGAGGAUCACCCAUGUGGGUUGUCUG | 26.8 | 28.3 |  |  |
| GAGUCUCUAUUAGAACCGAUACGAACAUGAGGAUCACCCAUGUAGGAUAUGCUAAAAGUUGUGUUGCAGAAGGACAUUUAAAGC | 10.6 | 9.89 |  |  |
| AACAGCUCGUCAGGAUAUAUUUUCAUUAUAUGUAUUUAUGUACAUGAGGAUCACCCAUGUUGUUUGUAGAAGGGACGAGCUGAA | 13.6 | 11.4 |  |  |
| GAAGCACAUGAGGAUCACCCAUGUGAGGAUAUCCGUCUGGUCCGGCCGGACCAGUACCGGAGAAGGCGCGUAAA | 59.1 | 42 |  |  |
| AUCAGCUCGACAGGAUAUACGUCACUGCGUCAGCAGUGUGGUAAGAUCACAUGAGGAUCACCCAUGUAGAAGGGACGAGCUGAU | 12.1 | 56.2 |  |  |
| UUGGACGUCGCAGGAUAUGUAGGAUAUUCCUACAUGAGGAUCACCCAUGUUGACAUGGAAGAAGGACAGAAGGACGAUGUCCAU |  |  | 693 | 9.15 |
| AGGUACAUGAGGAUCACCCAUGUAAGAGACCUCAUGCGAUGUAGAAGGAUUAUCCGAGAAGAGGAAUAGGAUAUACAUGAGAAA | 158 | 127 |  |  |
| GUGUGUUGCGGGCAGGAUAUGUACUUGAGUACAUGAGGAUCACCCAUGUGCGGGUGUUUCACCCGACAGAAGGGCCUAUCGCGAC |  |  | 977 | 309 |
| GACUGCUGAGGAUAUACAUGAGGAUCACCCAUGUGCUUCAGUAUCGAAAGAUGCAUGGGUAGAAGGUGGUAGUC | 70.6 | 54.4 |  |  |
| GAGGCUAAAGGAUAUACAUGAGGAUCACCCAUGUGGAGGAAGGUUAGAUGAGGAGAAGGUAGAAGGUUAGGCGG | 37.3 | 30.9 |  |  |
| CUUUUGUGAGGAUAUCAGGUGUGCUAGCGUACUGGUACAUCUGAGAAGGCACAUGAGGAUCACCCAUGUUUCUA | 84.9 | 74.2 |  |  |
| UUAUUGGGACAGAAGGGCAUUUACAUGAGGAUCACCCAUGUUCAUCAUUGCAGGAUAUGUAUUACAUGAGGAUCAUCUAUGUUA |  |  | 259 | 36.9 |
| UGAUACUAAGAGAAGGUUCAAACUACAUAUUGCAUACAUGAGGAUCACCCAUGUUGGUGAAUAAGAAAGGAUAUUUUACUGUAU | 46.3 | 34.3 |  |  |
| GUCAGCUCGUGAGGAUAUACAACUCUGCUUCGGCAGUGUAUUAAGAUCACAUGAGGAUCACCCAUGUAGAAGGCACGAGCUGAU | 11.5 | 178 |  |  |
| GUCGCUAGAGGAUAUACAAUGGUAUAUGAUCCUAGUGACAUACAUGAGGAUCACCCAUGUAGAAGGCUAGUAAU | 24.2 | 21.7 |  |  |
| UUGCCACAUGAGGAUCACCCAUGUGAGGAUAUGGCCUGUUUGGCGUGAGCUGGUUCUGUCAGAAGGCGCGUGGG | 45.9 | 51.3 |  |  |

| Sequence | apparent Kd [1] [nM] | apparent Kd [2] [nM] | apparent Kd [3] [nM] | apparent Kd [4] [nM] |
| --- | --- | --- | --- | --- |
| CUGACAGUGUAGCGCGUCUAGCCAGAGGAUAUCCACAUGAGGAUCACCCAUGUCAUGUCCUCGCGGGAGAAGGCUGGCUUGGCG | 204 | 54.3 |  |  |
| GAGUUGAAGUUAGGAUAUUGGAUAGGGACGGAAUAAGAAGGAGCAAGACAUGAGGAUCACCCAUGUGUAGAAGAAGAGAUCCUC | 352 | 227 |  |  |
| AUUCUGCUCGCAGGAUAUCAGGAAAUGUUGAUCUUCUGUAUCUCCUACAUGAGGAUCACCCAUGUUGAGAAGGGCGAUGGCAAU | 65.7 | 400 |  |  |
| GUGUCUUGGGAGAAGGCCGUAUGCAAAGCAUACGGAGGAUAUUCAUACCGGAAACGGACAUGAGGAUCACCCAUGUGGCACAAA |  |  | 947 | 34.8 |
| AAUCCACAUGAGGAUCACCCAUGUCAGGAUAUCGCGCGCGCGUUUUCGGUCUUUCGCGCGAGAAGGGACGGCUG | 17.7 | 23.5 |  |  |
| ACGACUGUCAUAGGAUAUGGUUACAUGAGGAUCACCCAUGUCAAGGGUCUAACUAAGUAUAGCUACUAGAAGGAUGAUAGUCGA | 143 | 116 |  |  |
| GCCAGAGAAGGAUAUACGAGGAUCGAGUGGUCACACCUACAACAUGAGGAUCACCCAUGUAGAAGGUUUCGGCU | 13.9 | 16.3 |  |  |
| AUGUAGCUAGGAUAUACAUAGAUACAGAUUCAUGUAGAACUACAUGAGGAUCACCCAUGUAGAAGGAGCUAAAA | 28.7 | 50.4 |  |  |
| CGUGACGACAUAGGAUAUUGUUACAUGAGGAUCACCCAUGUCAACCAUUUAUCUCAAAUUGUUGACAAGAAGGAUGUGGUCACG |  |  | 32.6 | 11.6 |
| UGAAAUCAUGUAGGAUAUGCAUGGCGAAGCUACGCAGAAGGACAUGAGGAUCACCCAUGUUCGAGGGUCUGAGUACAGAUCCAA | 25.2 | 162 |  |  |
| GAUUUCGCAUGAGGAUAUGCUCGCAUUUCAAGAGCAGAAGGUAUGUCUUUAGACAUGAGGAUCACCCAUGUAGUUAAGAUUGAA |  |  | 24.3 | 14.7 |
| GUCCCACAUGAGGAUCACCCAUGUGAGGAUAUGGAUUCGCUGGCCGUAGCCAGUGGAUCCAGAAGGCGCAUGAU | 19.6 | 26.5 |  |  |
| AUCAGCUCGUCAGGAUAUACGUCACUGCGUCAACAGUGUGGUAAGAUCACAUGAGGAUCACCCAUGUAGAAGGGACGAGCUGAU | 14.6 | 266 |  |  |
| UGACAUAUAUAGAAGGGUAUGUGGGAAUUACAUGAGGAUCACCCAUGUUUUAUAGGAUAUGUAUAUAGUUUUUAAUCAAGUUUA | 35.1 | 26.9 |  |  |
| UUUUACAUAGGAUAUAGUUUGUUGUACAUGAGGAUCACCCAUGUUGUUGGUUGUGCUGUUCUAGAAGGAUGUUUCU | 44.4 | 33.8 |  |  |
| GCGGUACAUGAGGAUCACCCAUGUCAGGAUAUCCGCUGUUUGUCGAUUGGCGGGCGGUGGAGAAGGGACCUCGC | 80.4 | 81.6 |  |  |
| GUGAAGUAAGGAUAUACAUGAGGAUCACCCAUGUGUGGGAAGGUGAUGGGAGUAGGUAGUAGAAGGUACGAGGA | 130 | 76.6 |  |  |
| CAAAACAUCUCCGUGUUUGUCGAACAUGAGGAUCACCCAUGUAGAAGGCAUCGCGCGACGCAGGAUGAGGAUAUACGCUGGAUG | 6.43 | 11 |  |  |
| CCUCCAUCAUGAGGAUAUGGCACCUUAUUGGUGCCAGAAGGCAUGUCUUUUGACAUGAGGAUCACCCAUGUAAUAAAUUGGAGG |  |  | 1280 | 127 |

| Sequence | apparent Kd [1] [nM] | apparent Kd [2] [nM] | apparent Kd [3] [nM] | apparent Kd [4] [nM] |
| --- | --- | --- | --- | --- |
| AUAUGUAACUAGGAUAUCAGCAUACUUCAAUGUUGAGAAGGAGUUACAUGAGGAUCACCCAUGUAUCCAACAUG | 40.5 | 28.6 |  |  |
| GCAGGUAUACGAGGAUAUGGGUGGUACGGACAUGAGGAUCACCCAUGUCUCCCAGAAGGCGUAGCCUAACAUUAAGAGCAGGAG |  |  | 122 | 22.5 |
| GUUGUUUCUGAGGAUAUUAUUUUUUUCGAUUGAUAAGAAGGCAGUACAUGAGGAUCACCCAUGUGGGUUGUUUG | 54.5 | 164 |  |  |
| UUAUACUGAGAGAAGGUUCAAACUACAUAUUGCAUACAUGAGGAUCACCCAUGUUGGUGAAUAAGAAAGGAUAUUUUACUGUAU | 39.2 | 27.9 |  |  |
| UUGGACGUCGUAGGAUAUGUAGGAUGUUCCUACAUGAGGAUCACCCAUGUUGACAUGGAAGAAGGACAGAAGGACGAUGUCCAU |  |  | 547 | 27 |
| GUCCUACAUGAGGAUCACCCAUGUAAGGAUAUGCUAGCGGUCGGCUGACUGACUGCUAGCAGAAGGUACAUGAU | 17.5 | 24.6 |  |  |
| GUCUUCCUAGGAUAUACAUGAGGAUCACCCAUGUACAGUUUCGUCAAAGGAUACUCGCGUAGAAGGAGGUGGAU | 26 | 50.7 |  |  |
| AGGUGCACAGGAUAUACAUGAGGAUCACCCAUGUGCCAACUGUGCGCUGGUCCUUUAUGUAGAAGGGUGCGUCC | 22.1 | 15.8 |  |  |
| UUUAUAUAGUAAGGAUAUGUAUUAUUUUUUUCAACAGAAGGUACUGACAUGAGGAUCACCCAUGUUUUAGUGUGGGCAUGUAGU | 384 | 450 |  |  |
| UUAGCGCGAGGAUAUGCGGUUUGUGCUUUGGGCCCUGGCGUACAUGAGGAUCACCCAUGUAGAAGGCGUGUUGU | 24.7 | 24.8 |  |  |
| GAAAAACAUGAGGAUCACCCAUGUAAAAAAAUGGGAGGAUAUACAAAGACGAAAGUCAAAGUAGAAGGCCUGAAAG |  |  | 54.9 | 20.7 |
| CAUACCUGUGAAGGAUAUACGUUGUUAGCUACCGUAGAAGGUCACAUGAGGAUCACCCAUGUCAAGGCAAGAACAUGAUCCGAA | 304 | 566 |  |  |
| UUGGAGUACGUAGGAUAUGUAGGAUAUUCCUACAUGAGGAUCACCCAUGUAAGCAUGGAAGAAGGACAGAAGGACGUGCUCCAU |  |  | 223 | 14.9 |
| GGUUCGGGAGGAUAUGUUUUUUUUUACAUGAGGAUCACCCAUGUUUUUGUGUUUUUUUUCAUAGAAGGUUUGGGCC | 39 | 39.3 |  |  |
| GCGUAACAUGAGGAUCACCCAUGUACCCGAGAAUUCGGGUGUAGAAGGGUGACCGGUCGUUUGGCACAGGAUAUACACGUUGUG |  |  | 30.1 | 16.8 |
| GACAUACAUGAGGAUCACCCAUGUUCAGAAGGGCAAGGAUAUGUGUGGAAACCAUACUAUACAGAAGGUGUCUGUC |  |  | 34.7 | 20.3 |
| GCAUCCAUAGUGAGGAUAUACCUCUGGAUACAUAGGUAGAAGGCACAUGAGGAUCACCCAUGUUCUUAGGAUGC | 28.7 | 35.4 |  |  |
| UAUUUAAUCAUAGGAUAUAGUGUGAAAUUUGGACUAGAAGGAUGUAACAUGAGGAUCACCCAUGUGGUAAGUGGGACACAUUGA |  |  | 107 | 130 |
